# Measurements taken from ChEMBL document CHEMBL5303300, “EUbOPEN Chemogenomics Library - Multiplex” (2023).
# Where “and” joins values, the source holds several entries; their conditions need not be identical. Equal values may be shown once.
# System: HEK-293T
# Experiment: Multiplex assay against HEK293T
# Assay type: toxicity, cell-based
# Details: human, number of replicates 2
# Procedure, shortened: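 Cells stained live at seeding with Hoechst33342, BioTracker Green Microtubule Cytoskeleton Dye, MitoTracker Red and Annexin V Alexa Fluor 680 were imaged on a CQ1 microscope at 37°C and 5% CO2 after compound addition. Their classification by CellPathfinder machine-learning gating ran from Hoechst high-intensity objects versus normal cells, to healthy, pyknosed or fragmented nuclei among normal cells, to mitotic or apoptotic among pyknosed cells. Tubulin, mitochondrial-mass and membrane-permeability phenotypes are per cents of healthy-nucleus cells.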
# [1] = 12 h, 1 µM, compound concentration 1 uM
# [2] = 12 h, 10 µM, compound concentration 10 uM
# [3] = 24 h, 1 µM, compound concentration 1 uM
# [4] = 24 h, 10 µM, compound concentration 10 uM
# [5] = 48 h, 1 µM, compound concentration 1 uM
# [6] = 48 h, 10 µM, compound concentration 10 uM
smiles,measurement,setting,value
CCCCOc1c(C(=O)c2c(F)cc(C)cc2F)c[nH]c2nncc1-2,Population Apoptotic (%),[1],54% and 43%
same,Population Fragmented Nuclei (%),[1],3% and 2%
same,Population Healthy Nuclei (%),[1],87% and 86%
same,Population Hoechst High Intensity Objects (%),[1],7% and 6%
same,Population Membrane Permeable-Phenotype (%),[1],3% and 4%
same,Population Mitochondria Different-Phenotype (%),[1],11% and 7%
same,Population Mitotic Cells (%),[1],45% and 56%
same,Population Normal (%),[1],92% and 93%
same,Population Pyknosed Nuclei (%),[1],9% and 11%
same,Population Tubulin-Different-Phenotype (%),[1],58% and 46%
same,Total Cell Count,[1],782 and 748
same,Population Apoptotic (%),[2],50% and 64%
same,Population Fragmented Nuclei (%),[2],3%
same,Population Healthy Nuclei (%),[2],85% and 81%
same,Population Hoechst High Intensity Objects (%),[2],10% and 11%
same,Population Membrane Permeable-Phenotype (%),[2],7% and 4%
same,Population Mitochondria Different-Phenotype (%),[2],17%
same,Population Mitotic Cells (%),[2],50% and 35%
same,Population Normal (%),[2],89% and 88%
same,Population Pyknosed Nuclei (%),[2],11% and 14%
same,Population Tubulin-Different-Phenotype (%),[2],77% and 74%
same,Total Cell Count,[2],766 and 710
same,Population Apoptotic (%),[3],34% and 50%
same,Population Fragmented Nuclei (%),[3],7% and 5%
same,Population Healthy Nuclei (%),[3],85%
same,Population Hoechst High Intensity Objects (%),[3],10% and 11%
same,Population Membrane Permeable-Phenotype (%),[3],1% and 3%
same,Population Mitochondria Different-Phenotype (%),[3],4% and 5%
same,Population Mitotic Cells (%),[3],65% and 50%
same,Population Normal (%),[3],89% and 88%
same,Population Pyknosed Nuclei (%),[3],7% and 8%
same,Population Tubulin-Different-Phenotype (%),[3],32% and 46%
same,Total Cell Count,[3],1018 and 1015
same,Population Apoptotic (%),[4],59% and 67%
same,Population Fragmented Nuclei (%),[4],5%
same,Population Healthy Nuclei (%),[4],82% and 83%
same,Population Hoechst High Intensity Objects (%),[4],9% and 10%
same,Population Membrane Permeable-Phenotype (%),[4],3% and 2%
same,Population Mitochondria Different-Phenotype (%),[4],5%
same,Population Mitotic Cells (%),[4],40% and 32%
same,Population Normal (%),[4],90% and 89%
same,Population Pyknosed Nuclei (%),[4],11%
same,Population Tubulin-Different-Phenotype (%),[4],57% and 52%
same,Total Cell Count,[4],954 and 851
same,Population Fragmented Nuclei (%),[5],17% and 10%
same,Population Healthy Nuclei (%),[5],79% and 86%
same,Population Hoechst High Intensity Objects (%),[5],16%
same,Population Membrane Permeable-Phenotype (%),[5],4% and 2%
same,Population Mitochondria Different-Phenotype (%),[5],1% and 2%
same,Population Mitotic Cells (%),[5],88% and 65%
same,Population Normal (%),[5],83%
same,Population Pyknosed Nuclei (%),[5],2% and 3%
same,Population Tubulin-Different-Phenotype (%),[5],24% and 36%
same,Total Cell Count,[5],1720 and 1259
same,Population Apoptotic (%),[6],41% and 63%
same,Population Fragmented Nuclei (%),[6],13% and 10%
same,Population Healthy Nuclei (%),[6],82% and 86%
same,Population Hoechst High Intensity Objects (%),[6],12%
same,Population Membrane Permeable-Phenotype (%),[6],4% and 1%
same,Population Mitochondria Different-Phenotype (%),[6],4% and 5%
same,Population Mitotic Cells (%),[6],58% and 36%
same,Population Normal (%),[6],87%
same,Population Pyknosed Nuclei (%),[6],3% and 2%
same,Population Tubulin-Different-Phenotype (%),[6],46% and 47%
same,Total Cell Count,[6],1114 and 939
CN(C)[C@H]1CC[C@H](Nc2ncc3ncnc(Nc4ccc(F)c(Cl)c4)c3n2)CC1,Population Apoptotic (%),[1],46% and 50%
same,Population Fragmented Nuclei (%),[1],4% and 5%
same,Population Healthy Nuclei (%),[1],88% and 87%
same,Population Hoechst High Intensity Objects (%),[1],9% and 10%
same,Population Membrane Permeable-Phenotype (%),[1],2% and 1%
same,Population Mitochondria Different-Phenotype (%),[1],14% and 10%
same,Population Mitotic Cells (%),[1],53% and 50%
same,Population Normal (%),[1],90% and 89%
same,Population Pyknosed Nuclei (%),[1],7%
same,Population Tubulin-Different-Phenotype (%),[1],45% and 36%
same,Total Cell Count,[1],608 and 681
same,Population Apoptotic (%),[2],30% and 17%
same,Population Fragmented Nuclei (%),[2],6% and 7%
same,Population Healthy Nuclei (%),[2],82% and 79%
same,Population Hoechst High Intensity Objects (%),[2],47% and 50%
same,Population Membrane Permeable-Phenotype (%),[2],3% and 4%
same,Population Mitochondria Different-Phenotype (%),[2],6% and 5%
same,Population Mitotic Cells (%),[2],69% and 82%
same,Population Normal (%),[2],52% and 49%
same,Population Pyknosed Nuclei (%),[2],10% and 13%
same,Population Tubulin-Different-Phenotype (%),[2],33% and 29%
same,Total Cell Count,[2],768 and 714
same,Population Apoptotic (%),[3],40% and 51%
same,Population Fragmented Nuclei (%),[3],7% and 8%
same,Population Healthy Nuclei (%),[3],87% and 88%
same,Population Hoechst High Intensity Objects (%),[3],10% and 11%
same,Population Membrane Permeable-Phenotype (%),[3],2% and 1%
same,Population Mitochondria Different-Phenotype (%),[3],4% and 3%
same,Population Mitotic Cells (%),[3],60% and 48%
same,Population Normal (%),[3],89% and 88%
same,Population Pyknosed Nuclei (%),[3],4% and 2%
same,Population Tubulin-Different-Phenotype (%),[3],21% and 22%
same,Total Cell Count,[3],1021 and 1110
same,Population Apoptotic (%),[4],17% and 13%
same,Population Fragmented Nuclei (%),[4],8% and 9%
same,Population Healthy Nuclei (%),[4],82% and 77%
same,Population Hoechst High Intensity Objects (%),[4],44% and 49%
same,Population Membrane Permeable-Phenotype (%),[4],2%
same,Population Mitochondria Different-Phenotype (%),[4],2% and 4%
same,Population Mitotic Cells (%),[4],82% and 86%
same,Population Normal (%),[4],55% and 50%
same,Population Pyknosed Nuclei (%),[4],8% and 13%
same,Population Tubulin-Different-Phenotype (%),[4],24% and 21%
same,Total Cell Count,[4],1161 and 1002
same,Population Apoptotic (%),[5],17% and 35%
same,Population Fragmented Nuclei (%),[5],23% and 21%
same,Population Healthy Nuclei (%),[5],74% and 76%
same,Population Hoechst High Intensity Objects (%),[5],12% and 15%
same,Population Membrane Permeable-Phenotype (%),[5],4% and 3%
same,Population Mitochondria Different-Phenotype (%),[5],0%
same,Population Mitotic Cells (%),[5],82% and 64%
same,Population Normal (%),[5],87% and 84%
same,Population Pyknosed Nuclei (%),[5],2% and 1%
same,Population Tubulin-Different-Phenotype (%),[5],9% and 13%
same,Total Cell Count,[5],2456 and 2598
same,Population Apoptotic (%),[6],24% and 15%
same,Population Fragmented Nuclei (%),[6],22% and 17%
same,Population Healthy Nuclei (%),[6],74%
same,Population Hoechst High Intensity Objects (%),[6],36% and 42%
same,Population Membrane Permeable-Phenotype (%),[6],3%
same,Population Mitochondria Different-Phenotype (%),[6],0%
same,Population Mitotic Cells (%),[6],75% and 84%
same,Population Normal (%),[6],63% and 57%
same,Population Pyknosed Nuclei (%),[6],3% and 7%
same,Population Tubulin-Different-Phenotype (%),[6],14% and 15%
same,Total Cell Count,[6],2410 and 1820
CC(C)S(=O)(=O)c1ccccc1Nc1nc(N[C@@H]2CCCN(CCCCCCCNC(=O)COc3cccc4c3C(=O)N(C3CCC(=O)N(C)C3=O)C4=O)C2)ncc1Cl (stereo partly specified),Population Apoptotic (%),[1],55% and 78%
same,Population Fragmented Nuclei (%),[1],6% and 3%
same,Population Healthy Nuclei (%),[1],84% and 81%
same,Population Hoechst High Intensity Objects (%),[1],11%
same,Population Membrane Permeable-Phenotype (%),[1],0%
same,Population Mitochondria Different-Phenotype (%),[1],39% and 45%
same,Population Mitotic Cells (%),[1],44% and 21%
same,Population Normal (%),[1],88%
same,Population Pyknosed Nuclei (%),[1],8% and 14%
same,Population Tubulin-Different-Phenotype (%),[1],56% and 62%
same,Total Cell Count,[1],479 and 318
same,Population Apoptotic (%),[2],60% and 74%
same,Population Fragmented Nuclei (%),[2],3%
same,Population Healthy Nuclei (%),[2],69% and 72%
same,Population Hoechst High Intensity Objects (%),[2],18% and 14%
same,Population Membrane Permeable-Phenotype (%),[2],2% and 3%
same,Population Mitochondria Different-Phenotype (%),[2],76%
same,Population Mitotic Cells (%),[2],39% and 25%
same,Population Normal (%),[2],81% and 85%
same,Population Pyknosed Nuclei (%),[2],26% and 24%
same,Population Tubulin-Different-Phenotype (%),[2],49% and 77%
same,Total Cell Count,[2],464 and 428
same,Population Apoptotic (%),[3],48% and 83%
same,Population Fragmented Nuclei (%),[3],2% and 4%
same,Population Healthy Nuclei (%),[3],90% and 85%
same,Population Hoechst High Intensity Objects (%),[3],7%
same,Population Membrane Permeable-Phenotype (%),[3],0%
same,Population Mitochondria Different-Phenotype (%),[3],20% and 21%
same,Population Normal (%),[3],92%
same,Population Pyknosed Nuclei (%),[3],7% and 10%
same,Population Tubulin-Different-Phenotype (%),[3],40%
same,Total Cell Count,[3],702 and 488
same,Population Apoptotic (%),[4],82%
same,Population Fragmented Nuclei (%),[4],4% and 5%
same,Population Healthy Nuclei (%),[4],78%
same,Population Hoechst High Intensity Objects (%),[4],18% and 16%
same,Population Membrane Permeable-Phenotype (%),[4],0% and 1%
same,Population Mitochondria Different-Phenotype (%),[4],80% and 91%
same,Population Mitotic Cells (%),[4],17%
same,Population Normal (%),[4],81% and 83%
same,Population Pyknosed Nuclei (%),[4],17% and 16%
same,Population Tubulin-Different-Phenotype (%),[4],90% and 92%
same,Total Cell Count,[4],438 and 432
same,Population Apoptotic (%),[5],40% and 66%
same,Population Fragmented Nuclei (%),[5],8% and 4%
same,Population Healthy Nuclei (%),[5],85%
same,Population Hoechst High Intensity Objects (%),[5],8% and 7%
same,Population Membrane Permeable-Phenotype (%),[5],2% and 1%
same,Population Mitochondria Different-Phenotype (%),[5],7% and 11%
same,Population Mitotic Cells (%),[5],60% and 33%
same,Population Normal (%),[5],91% and 92%
same,Population Pyknosed Nuclei (%),[5],5% and 9%
same,Population Tubulin-Different-Phenotype (%),[5],26% and 27%
same,Total Cell Count,[5],1045 and 630
same,Population Apoptotic (%),[6],81% and 86%
same,Population Fragmented Nuclei (%),[6],5%
same,Population Healthy Nuclei (%),[6],82% and 78%
same,Population Hoechst High Intensity Objects (%),[6],17% and 20%
same,Population Membrane Permeable-Phenotype (%),[6],0%
same,Population Mitochondria Different-Phenotype (%),[6],46% and 78%
same,Population Mitotic Cells (%),[6],18% and 14%
same,Population Normal (%),[6],82% and 79%
same,Population Pyknosed Nuclei (%),[6],11% and 16%
same,Population Tubulin-Different-Phenotype (%),[6],57% and 65%
same,Total Cell Count,[6],458 and 378
